The source made the active and inactive calls. The calls are words filed in the database; no cut-off is given here.
Assays:
Assay type in all cases: functional, organism-based
[1] = system: Cryptococcus neoformans; experiment: Antimicrobial activity against Cryptococcus neoformans ATCC 208821 at 32 ug/ml after 24 hrs by resazurin dye based assay
Summary of the method: (§1)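 Fungi grown 3 days on yeast extract–peptone dextrose agar at 30 °C, then diluted in yeast nitrogen base broth to 2.5 × 10^5 CFU/mL. Samples from 10 mg/mL DMSO stocks, duplicate wells, final 32 μg/mL; 35 °C, 24 h. Resazurin added (0.001% final), 2 h more at 35 °C, absorbance at 530 nm. Percent inhibition against on-plate controls; Z-scores.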

[2] = system: Escherichia coli; experiment: Antimicrobial activity against Escherichia coli ATCC 25922 at 32 ug/ml after 18 hrs
Summary of the method: (§2)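 Single-concentration screen: samples from 10 mg/mL DMSO stocks, duplicate wells; overnight culture in cation-adjusted Mueller Hinton broth at 37 °C, added to 5 × 10^5 CFU/mL, final compound 32 μg/mL; 37 °C, 18 h. Growth read as absorbance at 600 nm; percent inhibition against media-only and untreated-cell controls on the same plate, significance by Z-score.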

[3] = system: Staphylococcus aureus; experiment: Antimicrobial activity against methicillin-resistant Staphylococcus aureus ATCC 43300 at 32 ug/ml after 18 hrs
Summary of the method: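 Single-concentration screen (COADD): samples dissolved in DMSO at 10 mg/mL stock, plated in duplicate; overnight culture in cation-adjusted Mueller Hinton broth at 37 °C added to 5 × 10^5 CFU/mL, final 32 μg/mL. Incubated 37 °C. Read-out absorbance 600 nm; percent growth inhibition versus media-only and untreated-cell controls on the same plate; significance by Z-score from sample wells.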

[4] = system: Klebsiella pneumoniae; experiment: Antimicrobial activity against Klebsiella pneumoniae ATCC 700603 at 32 ug/ml after 18 hrs; summary of the method: as §2
[5] = system: Candida albicans; experiment: Antimicrobial activity against Candida albicans ATCC 90028 at 32 ug/ml after 24 hrs by resazurin dye based assay; summary of the method: as §1
[6] = system: Acinetobacter baumannii; experiment: Antimicrobial activity against Acinetobacter baumannii ATCC 19606 at 32 ug/ml after 18 hrs; details: ATCC 19606 = CIP 70.34 = JCM 6841; summary of the method: as §2
[7] = system: Pseudomonas aeruginosa; experiment: Antimicrobial activity against Pseudomonas aeruginosa ATCC 27853 at 32 ug/ml after 18 hrs; summary of the method: as §2
[8] = system: Acinetobacter baumannii; experiment: Antimicrobial activity against Acinetobacter baumannii ATCC 19606 at 94.9 uM after 18 hrs; details: ATCC 19606 = CIP 70.34 = JCM 6841; summary of the method: as §2
[9] = system: Acinetobacter baumannii; experiment: Antimicrobial activity against Acinetobacter baumannii ATCC 19606 at 53.9 uM after 18 hrs; details: ATCC 19606 = CIP 70.34 = JCM 6841; summary of the method: as §2
[10] = system: Acinetobacter baumannii; experiment: Antimicrobial activity against Acinetobacter baumannii ATCC 19606 at 52.4 uM after 18 hrs; details: ATCC 19606 = CIP 70.34 = JCM 6841; summary of the method: as §2

With `O=C(/C=C/c1ccc(O)cc1)O[C@H]1[C@H](O)[C@@H](O)[C@H](Oc2cc(O)c(O)c(C(=O)/C=C/c3ccc(O)cc3)c2)O[C@@H]1CO` the Activity [1] was “inactive”, the Activity [2] was “inactive” and the Activity [3] was “inactive”. The Activity [4] was “inactive”, the Activity [5] was “inactive” and the Activity [6] was “inactive”. For the same compound, the Activity [7] was “inactive”.
In the case of `O=C(/C=C/c1ccc(O)cc1)OC[C@H]1O[C@@H](Oc2cc3c(O)cc(O)cc3[o+]c2-c2ccc(O)c(O)c2)[C@H](O)[C@@H](O)[C@@H]1O`, the Activity [1] is reported as “inactive”, the Activity [2] is reported as “inactive” and the Activity [3] is reported as “inactive”. The Activity [4] was “inactive”, the Activity [5] was “inactive” and the Activity [6] was “inactive”. The Activity [7] was “inactive”.
For `NC(CCCC(OC(=O)/C=C/c1ccc(O)cc1)C(=O)O)C(=O)O` (stereo unspecified), the Activity [1] was “inactive”, the Activity [2] was “inactive” and the Activity [3] was “inactive”. The Activity [4] was “inactive”, the Activity [5] was “inactive” and the Activity [8] was “Active”. The Activity [7] was “inactive”.
In the case of `O=C(/C=C/c1ccc(O)cc1)OC[C@H]1O[C@@H](Oc2c(-c3ccc(O)cc3)oc3cc(O)cc(O)c3c2=O)[C@H](O)[C@@H](O)[C@@H]1O`, the Activity [1] is reported as “inactive”, the Activity [2] is reported as “inactive” and the Activity [3] is reported as “inactive”. The Activity [4] was “inactive”, the Activity [5] was “inactive” and the Activity [6] was “inactive”. For the same compound, the Activity [7] was “inactive”.
In the case of `O=c1c(O[C@@H]2O[C@H](CO)[C@@H](O)[C@H](O)[C@H]2O)c(-c2ccc(O)c(O)c2)oc2cc(O)cc(O)c12`, the Activity [1] is reported as “inactive”, the Activity [2] is reported as “inactive” and the Activity [3] is reported as “inactive”. For the same compound, the Activity [4] was “inactive”, the Activity [5] was “inactive” and the Activity [6] was “inactive”. The Activity [7] was “inactive”.
With `O=c1cc(-c2ccc(O)c(O)c2)oc2cc(O[C@@H]3O[C@H](CO)[C@@H](O)[C@H](O)[C@H]3O)cc(O)c12` the Activity [1] was “inactive”, the Activity [2] was “inactive” and the Activity [3] was “inactive”. For the same compound, the Activity [4] was “inactive”, the Activity [5] was “inactive” and the Activity [6] was “inactive”. The Activity [7] was “inactive”.
With `O=c1c(O)c(-c2ccc(O)cc2)oc2cc(O)cc(O)c12` the Activity [1] was “inactive”, the Activity [2] was “inactive” and the Activity [3] was “inactive”. The Activity [4] was “inactive”, the Activity [5] was “inactive” and the Activity [6] was “inactive”. For the same compound, the Activity [7] was “inactive”.
In the case of `O=C(O)[C@H]1O[C@@H](Oc2cc(O)c3c(=O)cc(-c4ccc(O)cc4)oc3c2)[C@H](O)[C@@H](O)[C@@H]1O`, the Activity [1] is reported as “inactive”, the Activity [2] is reported as “inactive” and the Activity [3] is reported as “inactive”. The Activity [4] was “inactive”, the Activity [5] was “inactive” and the Activity [6] was “inactive”. The Activity [7] was “inactive”.
For `O=C(/C=C/c1ccc(O)cc1)OC[C@H]1O[C@@H](Oc2c(-c3ccc(O)c(O)c3)oc3cc(O)cc(O)c3c2=O)[C@H](O)[C@@H](O)[C@@H]1O`, the Activity [1] was “inactive”, the Activity [2] was “inactive” and the Activity [3] was “inactive”. The Activity [4] was “inactive”, the Activity [5] was “inactive” and the Activity [6] was “inactive”. The Activity [7] was “inactive”.
For `O=C1c2c(O)cc(O)cc2O[C@H](c2ccc(O)c(O)c2)[C@H]1O`, the Activity [1] was “inactive”, the Activity [2] was “inactive” and the Activity [3] was “inactive”. For the same compound, the Activity [4] was “inactive”, the Activity [5] was “inactive” and the Activity [6] was “inactive”. For the same compound, the Activity [7] was “inactive”.
In the case of `C[C@@H]1O[C@@H](OC[C@H]2O[C@@H](Oc3c(-c4ccc(O)c(O)c4)oc4cc(O)cc(O)c4c3=O)[C@H](O)[C@@H](O)[C@@H]2O)[C@H](O)[C@H](O)[C@H]1O`, the Activity [1] is reported as “inactive”, the Activity [2] is reported as “inactive” and the Activity [3] is reported as “inactive”. For the same compound, the Activity [4] was “inactive”, the Activity [5] was “inactive” and the Activity [6] was “inactive”. The Activity [7] was “inactive”.
For `C[C@@H]1O[C@@H](OC[C@H]2O[C@@H](Oc3c(-c4ccc(O)cc4)oc4cc(O)cc(O)c4c3=O)[C@H](O)[C@@H](O)[C@@H]2O)[C@H](O)[C@H](O)[C@H]1O`, the Activity [9] was “Active”, the Activity [1] was “inactive” and the Activity [2] was “inactive”. The Activity [3] was “inactive”, the Activity [4] was “inactive” and the Activity [5] was “inactive”. The Activity [7] was “inactive”.
For `C[C@@H]1O[C@@H](OC[C@H]2O[C@@H](Oc3cc4c(O)cc(O)cc4[o+]c3-c3ccc(O)c(O)c3)[C@H](O)[C@@H](O)[C@@H]2O)[C@H](O)[C@H](O)[C@H]1O`, the Activity [1] was “inactive”, the Activity [2] was “inactive” and the Activity [10] was “Active”. For the same compound, the Activity [3] was “inactive”, the Activity [4] was “inactive” and the Activity [5] was “inactive”. For the same compound, the Activity [7] was “inactive”.
